In brackets after ≈: the same amount, converted by molar mass.
Columns and labels:
Assay type in all cases: functional
[1] = tested on: Streptococcus pneumoniae; test: Antimicrobial activity against Streptococcus pneumoniae isolate 1424 by agar dilution method
How it was run: (§1)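 Agar dilution MIC on Mueller-Hinton agar with 5% sheep blood, inocula 10^4 CFU/spot; amoxicillin-clavulanate combined 1:2; S. pneumoniae ATCC 49619 quality control each run.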

[2] = tested on: Streptococcus pneumoniae; test: Antimicrobial activity against Streptococcus pneumoniae isolate 3260 by agar dilution method
[3] = tested on: Streptococcus pneumoniae; test: Antimicrobial activity against Streptococcus pneumoniae 9 by time-kill analysis
How it was run: (§2)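 Time-kill in cation-adjusted Mueller-Hinton broth with 5% lysed horse blood; inocula 5 × 105 to 5 × 10^6 CFU/ml; drugs at MIC, 2× and 4× MIC; 35°C shaking water bath; viable counts at 0, 3, 6, 12 and 24 h. Bactericidal if ≥3 log10 CFU/ml (99.9%) reduction from original inoculum; 90% and 99% killing also scored.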

[4] = tested on: Streptococcus pneumoniae; test: Antimicrobial activity against Streptococcus pneumoniae 8 by time-kill analysis in presence of beta-lactamase inhibitor clavulanic acid
[5] = tested on: Streptococcus pneumoniae; test: Antimicrobial activity against Streptococcus pneumoniae isolate 2686 by agar dilution method; how it was run: as §1
[6] = tested on: Streptococcus pneumoniae; test: Antimicrobial activity against penicillin-resistant Streptococcus pneumoniae by agar dilution method; how it was run: as §1
[7] = tested on: Streptococcus pneumoniae; test: Antimicrobial activity against Streptococcus pneumoniae 4 by time-kill analysis in presence of beta-lactamase inhibitor clavulanic acid
[8] = tested on: Streptococcus pneumoniae; test: Antimicrobial activity against penicillin-resistant Streptococcus pneumoniae by agar dilution method in presence of beta-lactamase inhibitor clavulanic acid
How it was run: (§3)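 Agar dilution MIC on Mueller-Hinton agar with 5% sheep blood at 10^4 CFU/spot. Clavulanate combined with amoxicillin 1:2. Control S. pneumoniae ATCC 49619 included in each run. Penicillin categories: intermediate 0.125–1.0 μg/ml, resistant 2.0–16.0 μg/ml. MIC50/MIC90 taken across strain sets, including 45 drug-resistant serotype 19A isolates.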

[9] = tested on: Streptococcus pneumoniae; test: Antimicrobial activity against Streptococcus pneumoniae 5 by time-kill analysis; how it was run: as §2
[10] = tested on: Streptococcus pneumoniae; test: Antimicrobial activity against Streptococcus pneumoniae isolate 3412 by agar dilution method; how it was run: as §1
[11] = tested on: Streptococcus pneumoniae; test: Antimicrobial activity against Streptococcus pneumoniae isolate 3791 by agar dilution method; how it was run: as §1
[12] = tested on: Streptococcus pneumoniae; test: Antimicrobial activity against Streptococcus pneumoniae 5 by time-kill analysis in presence of beta-lactamase inhibitor clavulanic acid
[13] = tested on: Streptococcus pneumoniae; test: Antimicrobial activity against Streptococcus pneumoniae isolate 1397 by agar dilution method; how it was run: as §1
[14] = tested on: Streptococcus pneumoniae; test: Antimicrobial activity against Streptococcus pneumoniae 10 by time-kill analysis in presence of beta-lactamase inhibitor clavulanic acid
[15] = tested on: Streptococcus pneumoniae; test: Antimicrobial activity against Streptococcus pneumoniae 8 by time-kill analysis
How it was run: (§4)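 Time-kill in cation-adjusted Mueller-Hinton broth with 5% lysed horse blood; inocula 5 × 105 to 5 × 10^6 CFU/ml; drugs at MIC, 2× and 4× MIC; 35°C shaking water bath; viable counts at 0, 3, 6, 12, 24 h. Bactericidal = ≥3 log10 CFU/ml (99.9%) drop from original inoculum; 90%/99%/99.9% killing scored per strain.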

[16] = tested on: Streptococcus pneumoniae; test: Antimicrobial activity against Streptococcus pneumoniae isolate 1147 by agar dilution method; how it was run: as §1
[17] = tested on: Streptococcus pneumoniae; test: Antimicrobial activity against Streptococcus pneumoniae 3 by time-kill analysis in presence of beta-lactamase inhibitor clavulanic acid
[18] = tested on: Streptococcus pneumoniae; test: Antimicrobial activity against Streptococcus pneumoniae isolate 3481 by agar dilution method; how it was run: as §1
[19] = tested on: Streptococcus pneumoniae; test: Antimicrobial activity against Streptococcus pneumoniae isolate 2880 by agar dilution method; how it was run: as §1
[20] = tested on: Streptococcus pneumoniae; test: Antimicrobial activity against penicillin-susceptible Streptococcus pneumoniae by agar dilution method
[21] = tested on: Streptococcus pneumoniae; test: Antimicrobial activity against Streptococcus pneumoniae isolate 3275 by agar dilution method; how it was run: as §1
[22] = tested on: Streptococcus pneumoniae; test: Antimicrobial activity against Streptococcus pneumoniae 7 by time-kill analysis in presence of beta-lactamase inhibitor clavulanic acid
[23] = tested on: Streptococcus pneumoniae; test: Antimicrobial activity against Streptococcus pneumoniae 2 by time-kill analysis in presence of beta-lactamase inhibitor clavulanic acid
[24] = tested on: Streptococcus pneumoniae; test: Antimicrobial activity against Streptococcus pneumoniae isolate 3681 by agar dilution method; how it was run: as §1
[25] = tested on: Streptococcus pneumoniae; test: Antimicrobial activity against Streptococcus pneumoniae 1 by time-kill analysis in presence of beta-lactamase inhibitor clavulanic acid
[26] = tested on: Streptococcus pneumoniae; test: Antimicrobial activity against Streptococcus pneumoniae isolate 3346 by agar dilution method
[27] = tested on: Streptococcus pneumoniae; test: Antimicrobial activity against Streptococcus pneumoniae isolate 2874 by agar dilution method; how it was run: as §1
[28] = tested on: Streptococcus pneumoniae; test: Antimicrobial activity against Streptococcus pneumoniae 6 by time-kill analysis; how it was run: as §4
[29] = tested on: Streptococcus pneumoniae; test: Antimicrobial activity against Streptococcus pneumoniae isolate 1394 by agar dilution method
[30] = tested on: Streptococcus pneumoniae; test: Antimicrobial activity against Streptococcus pneumoniae isolate 1055 by agar dilution method
[31] = tested on: Streptococcus pneumoniae; test: Antimicrobial activity against Streptococcus pneumoniae 7 by time-kill analysis; how it was run: as §4
[32] = tested on: Streptococcus pneumoniae; test: Antimicrobial activity against Streptococcus pneumoniae isolate 1384 by agar dilution method; how it was run: as §1
[33] = tested on: Streptococcus pneumoniae; test: Antimicrobial activity against Streptococcus pneumoniae isolate 3587 by agar dilution method
[34] = tested on: Streptococcus pneumoniae; test: Antimicrobial activity against Streptococcus pneumoniae isolate 2617 by agar dilution method; how it was run: as §1
[35] = tested on: Streptococcus pneumoniae; test: Antimicrobial activity against Streptococcus pneumoniae 19A by agar dilution method; how it was run: as §1
[36] = tested on: Streptococcus pneumoniae; test: Antimicrobial activity against Streptococcus pneumoniae 10 by time-kill analysis; how it was run: as §4
[37] = tested on: Streptococcus pneumoniae; test: Antimicrobial activity against Streptococcus pneumoniae 19A by agar dilution method in presence of beta-lactamase inhibitor clavulanic acid; how it was run: as §3
[38] = tested on: Streptococcus pneumoniae; test: Antimicrobial activity against Streptococcus pneumoniae isolate 3458 by agar dilution method
[39] = tested on: Streptococcus pneumoniae; test: Antimicrobial activity against Streptococcus pneumoniae isolate 4755 by agar dilution method; how it was run: as §1
[40] = tested on: Streptococcus pneumoniae; test: Antimicrobial activity against Streptococcus pneumoniae isolate 3374 by agar dilution method; how it was run: as §1
[41] = tested on: Streptococcus pneumoniae; test: Antimicrobial activity against Streptococcus pneumoniae isolate 3282 by agar dilution method
[42] = tested on: Streptococcus pneumoniae; test: Antimicrobial activity against Streptococcus pneumoniae isolate 24 by agar dilution method
[43] = tested on: Streptococcus pneumoniae; test: Antimicrobial activity against Streptococcus pneumoniae isolate 33 by agar dilution method; how it was run: as §1
[44] = tested on: Streptococcus pneumoniae; test: Antimicrobial activity against Streptococcus pneumoniae 3 by time-kill analysis; how it was run: as §4
[45] = tested on: Streptococcus pneumoniae; test: Antimicrobial activity against Streptococcus pneumoniae 11 by time-kill analysis in presence of beta-lactamase inhibitor clavulanic acid
[46] = tested on: Streptococcus pneumoniae; test: Antimicrobial activity against Streptococcus pneumoniae 6 by time-kill analysis in presence of beta-lactamase inhibitor clavulanic acid
[47] = tested on: Streptococcus pneumoniae; test: Antimicrobial activity against Streptococcus pneumoniae isolate 37 by agar dilution method; how it was run: as §1
[48] = tested on: Streptococcus pneumoniae; test: Antimicrobial activity against Streptococcus pneumoniae 12 by time-kill analysis in presence of beta-lactamase inhibitor clavulanic acid
[49] = tested on: Streptococcus pneumoniae; test: Antimicrobial activity against Streptococcus pneumoniae 4 by time-kill analysis; how it was run: as §4
[50] = tested on: Streptococcus pneumoniae; test: Antimicrobial activity against Streptococcus pneumoniae isolate 3455 by agar dilution method
[51] = tested on: Streptococcus pneumoniae; test: Antimicrobial activity against Streptococcus pneumoniae isolate 4747 by agar dilution method; how it was run: as §1
[52] = tested on: Streptococcus pneumoniae; test: Antimicrobial activity against Streptococcus pneumoniae isolate 1146 by agar dilution method; how it was run: as §1
[53] = tested on: Streptococcus pneumoniae; test: Antimicrobial activity against Streptococcus pneumoniae 11 by time-kill analysis; how it was run: as §4
[54] = tested on: Streptococcus pneumoniae; test: Antimicrobial activity against Streptococcus pneumoniae isolate 2688 by agar dilution method; how it was run: as §1
[55] = tested on: Streptococcus pneumoniae; test: Antimicrobial activity against Streptococcus pneumoniae 12 by time-kill analysis; how it was run: as §4
[56] = tested on: Streptococcus pneumoniae; test: Antimicrobial activity against Streptococcus pneumoniae 9 by time-kill analysis in presence of beta-lactamase inhibitor clavulanic acid
[57] = tested on: Streptococcus pneumoniae; test: Antimicrobial activity against Streptococcus pneumoniae 1 by time-kill analysis; how it was run: as §2
[58] = tested on: Streptococcus pneumoniae; test: Antimicrobial activity against penicillin-intermediate Streptococcus pneumoniae by agar dilution method
[59] = tested on: Streptococcus pneumoniae; test: Antimicrobial activity against penicillin-intermediate Streptococcus pneumoniae by agar dilution method in presence of beta-lactamase inhibitor clavulanic acid; how it was run: as §3
[60] = tested on: Streptococcus pneumoniae; test: Antimicrobial activity against penicillin-susceptible Streptococcus pneumoniae by agar dilution method in presence of beta-lactamase inhibitor clavulanic acid
[61] = tested on: Streptococcus pneumoniae; test: Antimicrobial activity against Streptococcus pneumoniae isolate 1564 by agar dilution method
[62] = tested on: Streptococcus pneumoniae; test: Antimicrobial activity against Streptococcus pneumoniae 2 by time-kill analysis; how it was run: as §4
[63] = tested on: Streptococcus pneumoniae; test: Antimicrobial activity against Streptococcus pneumoniae isolate 3263 by agar dilution method

CC1(C)S[C@@H]2[C@H](NC(=O)[C@H](N)c3ccc(O)cc3)C(=O)N2[C@H]1C(=O)O [AMOXICILLIN]
MIC [1]: 8 µg/mL (≈ 21.9 µM)
MIC [2]: 8 µg/mL (≈ 21.9 µM)
MIC [3]: 0.25 µg/mL (≈ 0.684 µM)
MIC [4]: 2 µg/mL
MIC [5]: 8 µg/mL (≈ 21.9 µM)
MIC50 [6]: 2 µg/mL (≈ 5.47 µM)
MIC90 [6]: 8 µg/mL (≈ 21.9 µM)
MIC [7]: 2 µg/mL
MIC50 [8]: 2 µg/mL
MIC90 [8]: 4 µg/mL
MIC [9]: 8 µg/mL (≈ 21.9 µM)
MIC [10]: 4 µg/mL (≈ 10.9 µM)
MIC [11]: 2 µg/mL (≈ 5.47 µM)
MIC [12]: 8 µg/mL
MIC [13]: 4 µg/mL (≈ 10.9 µM)
MIC [14]: 0.06 µg/mL
MIC [15]: 2 µg/mL (≈ 5.47 µM)
MIC [16]: 4 µg/mL (≈ 10.9 µM)
MIC [17]: 0.5 µg/mL
MIC [18]: 8 µg/mL (≈ 21.9 µM)
MIC [19]: 0.125 µg/mL (≈ 0.342 µM)
MIC50 [20]: 0.03 µg/mL (≈ 0.0821 µM)
MIC90 [20]: 0.03 µg/mL (≈ 0.0821 µM)
MIC [21]: 1 µg/mL (≈ 2.74 µM)
MIC [22]: 2 µg/mL
MIC [23]: 0.03 µg/mL
MIC [24]: 2 µg/mL (≈ 5.47 µM)
MIC [25]: 0.03 µg/mL
MIC [26]: 8 µg/mL (≈ 21.9 µM)
MIC [27]: 0.5 µg/mL (≈ 1.37 µM)
MIC [28]: 0.25 µg/mL (≈ 0.684 µM)
MIC [29]: 8 µg/mL (≈ 21.9 µM)
MIC [30]: 4 µg/mL (≈ 10.9 µM)
MIC [31]: 2 µg/mL (≈ 5.47 µM)
MIC [32]: 4 µg/mL (≈ 10.9 µM)
MIC [33]: 1 µg/mL (≈ 2.74 µM)
MIC [34]: 1 µg/mL (≈ 2.74 µM)
MIC50 [35]: 8 µg/mL (≈ 21.9 µM)
MIC90 [35]: 8 µg/mL (≈ 21.9 µM)
MIC [36]: 0.06 µg/mL (≈ 0.164 µM)
MIC50 [37]: 8 µg/mL
MIC90 [37]: 8 µg/mL
MIC [38]: 8 µg/mL (≈ 21.9 µM)
MIC [39]: 4 µg/mL (≈ 10.9 µM)
MIC [40]: 1 µg/mL (≈ 2.74 µM)
MIC [41]: 4 µg/mL (≈ 10.9 µM)
MIC [42]: 2 µg/mL (≈ 5.47 µM)
MIC [43]: 2 µg/mL (≈ 5.47 µM)
MIC [44]: 0.5 µg/mL (≈ 1.37 µM)
MIC [45]: 2 µg/mL
MIC [46]: 0.25 µg/mL
MIC [47]: 2 µg/mL (≈ 5.47 µM)
MIC [48]: 1 µg/mL
MIC [49]: 2 µg/mL (≈ 5.47 µM)
MIC [50]: 8 µg/mL (≈ 21.9 µM)
MIC [51]: 8 µg/mL (≈ 21.9 µM)
MIC [52]: 4 µg/mL (≈ 10.9 µM)
MIC [53]: 2 µg/mL (≈ 5.47 µM)
MIC [54]: 16 µg/mL (≈ 43.8 µM)
MIC [55]: 1 µg/mL (≈ 2.74 µM)
MIC [56]: 0.25 µg/mL
MIC [57]: 0.03 µg/mL (≈ 0.0821 µM)
MIC50 [58]: 0.25 µg/mL (≈ 0.684 µM)
MIC90 [58]: 1 µg/mL (≈ 2.74 µM)
MIC50 [59]: 0.25 µg/mL
MIC90 [59]: 1 µg/mL
MIC50 [60]: 0.03 µg/mL
MIC90 [60]: 0.03 µg/mL
MIC [61]: 4 µg/mL (≈ 10.9 µM)
MIC [62]: 0.03 µg/mL (≈ 0.0821 µM)
MIC [63]: 2 µg/mL (≈ 5.47 µM)

— ChEMBL document CHEMBL1649446, “Comparative antipneumococcal activities of sulopenem and other drugs” (2009)
